Active and inactive are the calls of the source. The rule behind the calls is not given here.
Experiments:
[1] = tested on: Syrian golden hamster; assay: Induction of reverse cholestrol transport in high fat diet-induced dyslipidemia Syrian Golden hamster model assessed as increase in ApoA mRNA expression in liver at 100 mg/kg, po administered for 1 week by qRT-PCR analysis; format: functional, organism-based; details: Mesocricetus auratus
[2] = organism: Mus musculus; assay: Activation of Wnt3a/beta-catenin in mouse 3T3L1 cells assessed as down-regulation of FAS expression at 20 uM after 2 to 6 days in presence of FH353 by Western blot analysis; format: cell-based
[3] = organism: Mus musculus; assay: Activation of Wnt3a/beta-catenin in mouse 3T3L1 cells assessed as down-regulation of cyclinD expression at 20 uM after 16 to 24 hrs by Western blot analysis; format: cell-based
How it was run: (§1)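 3T3-L1 cells given MDI differentiation media (0.5 mM IBMX, 5 µg/ml insulin, 250 nM dexamethasone) with or without 20 µM compound. Proteins isolated at 16 and 24 h and probed by Western blot for CDK2, CDK4, CDK6, cyclin D1 and D3. Densitometry normalized to actin, n=3, mean ± SD, Student t test.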

[4] = tested on: C3H 10T1/2; assay: Anti-adipogenic activity in mouse C3H10T1/2 cells assessed as reduction in lipid accumulation at early differentiation stage at 20 uM measured up to 3 days by Oil Red O staining based leica microscopy; format: functional, cell-based
How it was run: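 3T3-L1 or C3H10T1/2 cells given 20 µM compound in differentiation media for varied time periods, then stained with Oil red O. Imaged by microscopy at 10x, representative of three independent experiments.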

[5] = organism: Mus musculus; assay: Activation of Wnt3a/beta-catenin in mouse 3T3L1 cells assessed as induction of TCF1 expression at 20 uM after 16 to 24 hrs in presence of beta-catenin/TCF complex inhibitor FH353 by Western blot analysis; format: cell-based
How it was run: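 Confluent 3T3-L1 cells given differentiation media (IBMX/insulin/dexamethasone) with 20 µM compound, with or without the β-catenin/TCF inhibitor FH353 (10 µM). Proteins isolated at 16 and 24 h and Western blotted after SDS-PAGE and nitrocellulose transfer. Blocking in 5% milk/TBS-T, primary antibody overnight at 4 °C, chemiluminescent detection, β-actin control, three independent experiments.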

[6] = tested on: 3T3-L1; assay: Induction of Wnt5b mRNA expression in mouse 3T3L1 cells at 20 uM by qRT-PCR analysis; format: functional, cell-based
How it was run: (§2)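 3T3-L1 cells induced with MDI differentiation medium with or without 20 µM. RNA isolated with TRIzol and 500 ng reverse-transcribed to cDNA for real-time PCR. n=3 with triplicates, mean ± SD; one-way ANOVA with Bonferroni post-test.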

[7] = tested on: 3T3-L1; assay: Induction of Wnt10a mRNA expression in mouse 3T3L1 cells at 20 uM by qRT-PCR analysis; format: functional, cell-based; how it was run: as §2
[8] = organism: Mus musculus; assay: Activation of Wnt3a/beta-catenin in mouse 3T3L1 cells assessed as down-regulation of AP2 expression at 20 uM after 2 to 6 days in presence of FH353 by Western blot analysis
[9] = organism: Mus musculus; assay: Activation of Wnt3a/beta-catenin in mouse 3T3L1 cells assessed as down-regulation of PPARgamma expression at 20 uM after 2 to 6 days in presence of FH353 by Western blot analysis; format: cell-based
[10] = organism: Homo sapiens; assay: Anti-adipogenic activity in human differentiated MSC assessed as reduction in lipid accumulation at 5 to 20 uM after 20 mins by Oil Red O absorbance method; format: functional
How it was run: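 C3H10T1/2 or human MSC differentiated with IBMX/insulin/dexamethasone media containing 5, 10 or 20 µM compound. Cells stained with Oil red O (0.36% in 60% isopropanol, 20 min), dye extracted with isopropanol, absorbance read at 492 nm. n=3, mean ± SD, Student t test against MDI group.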

[11] = organism: Homo sapiens; assay: Anti-adipogenic activity in human differentiated MSC assessed as reduction in lipid accumulation at 5 to 20 uM after 20 mins by Oil Red O staining based microscopic method; format: functional
How it was run: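 C3H10T1/2 or hMSC adipocytes differentiated alongside 5, 10 or 20 µM compound in differentiation media, stained with Oil red O. Images taken by bright-field microscopy at 10x and 20x, representative of three independent experiments.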

[12] = organism: Mus musculus; assay: Activation of Wnt3a/beta-catenin in mouse 3T3L1 cells assessed as down-regulation of CDK4 expression at 20 uM after 16 to 24 hrs by Western blot analysis; format: cell-based; how it was run: as §1
[13] = tested on: Syrian golden hamster; assay: Anti-dyslipidemic activity in high fat diet-induced dyslipidemia Syrian Golden hamster model assessed as reduction in serum triglycerides levels at 100 mg/kg, po administered for 1 week followed by overnight fasting post last dose by clinical bio-analyzer analysis; format: functional, organism-based; details: Mesocricetus auratus
How it was run: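 Male Syrian Golden hamsters (8-10 weeks, 100-120 g), 4 per group, given 45% kCal high fat diet for 4 days, then HFD plus oral dosing in 0.5% w/v NaCMC for one week. After an overnight fast, blood was taken from the retro-orbital plexus under anesthesia and serum was analysed on a clinical bio-analyzer. Mean ± SEM; one-way ANOVA with Bonferroni post-test.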

[14] = organism: Mus musculus; assay: Activation of Wnt3a/beta-catenin in mouse 3T3L1 cells assessed as down-regulation of cyclinE expression at 20 uM after 16 to 24 hrs by Western blot analysis; format: cell-based
[15] = tested on: Syrian golden hamster; assay: Induction of reverse cholestrol transport in high fat diet-induced dyslipidemia Syrian Golden hamster model assessed as increase in ABCG5 mRNA expression in eWAT at 100 mg/kg, po administered for 1 week by qRT-PCR analysis; format: functional, organism-based; details: Mesocricetus auratus
[16] = organism: Mus musculus; assay: Activation of Wnt3a/beta-catenin in differentiated mouse 3T3L1 cells assessed as down-regulation of AP2 protein expression at 20 uM after 16 to 24 hrs by Western blot analysis
How it was run: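 3T3-L1 preadipocytes grown to confluence in high-glucose DMEM/10% FBS, then given differentiation media (0.5 mM IBMX, 5 µg/ml insulin, 250 nM dexamethasone) with or without 20 µM compound. Protein isolated at set time points, lysed with protease/phosphatase inhibitors, BCA-quantified, resolved by 8–12% SDS-PAGE, immunoblotted with ECL detection. β-actin loading control, densitometry normalized to actin, n=3.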

[17] = tested on: Syrian golden hamster; assay: Induction of reverse cholestrol transport in high fat diet-induced dyslipidemia Syrian Golden hamster model assessed as decrease in NPCL1 mRNA expression in liver at 100 mg/kg, po administered for 1 week by qRT-PCR analysis; format: functional, organism-based; details: Mesocricetus auratus
[18] = tested on: Syrian golden hamster; assay: Anti-adipogenic activity in high fat diet-induced dyslipidemia Syrian Golden hamster model assessed as decrease in PPARgamma levels in eWAT at 100 mg/kg, po administered for 1 week by Western blot analysis; format: functional, organism-based; details: Mesocricetus auratus
How it was run: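 Male Syrian golden hamsters (8–10 wk, 100–120 g) fed 45% kcal HFD for 4 days, then dosed orally at 100 mg/kg in 0.5% NaCMC for one week, n=4 per group. Fenofibrate 100 mg/kg p.o. used as positive control. Epididymal WAT proteins Western blotted, three independent experiments.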

Activity [16]: Active
SMILES: Cc1ccc(S(=O)(=O)N(Cc2cn(Cc3cccc(F)c3F)nn2)Cc2cn(S(=O)(=O)c3ccc(C)cc3)c3ccccc23)cc1
Activity [1]: Active | Activity [2]: inactive | Activity [3]: Active | Activity [4]: Active | Activity [5]: inactive | Activity [6]: inactive | Activity [7]: inactive | Activity [8]: inactive | Activity [9]: inactive | Activity [10]: Active | Activity [11]: Active | Activity [12]: Active | Activity [13]: Active | Activity [14]: Active | Activity [15]: Active | Activity [17]: Active | Activity [18]: Active

— ChEMBL document CHEMBL4138193, “Novel indole and triazole based hybrid molecules exhibit potent anti-adipogenic and antidyslipidemic activity by activating Wnt3a/β-catenin pathway” (Eur J Med Chem, 2018)
